Measured values taken from ChEMBL document CHEMBL1165943, “Design and synthesis of new anticancer pyrimidines with multiple-kinase inhibitory effect” (Bioorg Med Chem, 2010).

Key:
Format in all cases: functional
HL-60(TB) = test: Cytotoxicity against human HL-60(TB) cells assessed as cell growth at 10 uM; conditions: Homo sapiens, HL-60; read-out: Activity
How it was run: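 Single-concentration 10 µM screen of HL-60(TB) within the 60-line panel, grown in RPMI 1640 with 5% FBS. The drug from DMSO stock is incubated 48 h at 37 °C, settled cells are TCA-fixed and SRB-stained, and absorbance is read at 515 nm. Percent growth is reported, and inhibition % is taken as 100 minus growth %.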

HCC 2998 = test: Cytotoxicity against human HCC2998 cells assessed as cell growth at 10 uM; conditions: Homo sapiens, HCC 2998; read-out: Activity
How it was run: (§1)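 Single-concentration screen at 10 μM across the 60-cell-line panel (nine tissue types); growth percentage recorded per cell line, with inhibition taken as 100 minus growth percentage.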

MOLT-4 = test: Cytotoxicity against human MOLT4 cells assessed as cell growth at 10 uM; conditions: Homo sapiens, MOLT-4; read-out: Activity
How it was run: (§2)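 Single-dose screen at 10 μM across the 60-cell-line panel. Cells grown in RPMI 1640 with 5% FBS and 2 mM L-glutamine, seeded at 5,000–40,000 cells/well according to doubling time, and treated 24 h later. Exposure lasted 48 h at 37 °C, 5% CO₂. Adherent cells were fixed with cold TCA, suspension cells were fixed settled, and both were stained with SRB and read at 515 nm. Growth % was recorded, with inhibition % = 100 − growth %.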

IGROV-1 = test: Cytotoxicity against human IGROV1 cells assessed as cell growth at 10 uM; conditions: Homo sapiens, IGROV-1; read-out: Activity; how it was run: as §2
U-251 = test: Cytotoxicity against human U251 cells assessed as cell growth at 10 uM; conditions: Homo sapiens, U-251; read-out: Activity; how it was run: as §2
SF-539 = test: Cytotoxicity against human SF539 cells assessed as cell growth at 10 uM; conditions: Homo sapiens, SF-539; read-out: Activity; how it was run: as §2
NCI-H322M = test: Cytotoxicity against human NCI-H322M cells assessed as cell growth at 10 uM; conditions: Homo sapiens, NCI-H322M; read-out: Activity; how it was run: as §2
NCI-H460 = test: Cytotoxicity against human NCI-H460 cells assessed as cell growth at 10 uM; conditions: Homo sapiens, NCI-H460; read-out: Activity; how it was run: as §2
HT-29 = test: Cytotoxicity against human HT-29 cells assessed as cell growth at 10 uM; conditions: Homo sapiens, HT-29; read-out: Activity; how it was run: as §1
SR = test: Cytotoxicity against human SR cells assessed as cell growth at 10 uM; conditions: Homo sapiens, SR; read-out: Activity; how it was run: as §2
NCI-H522 = test: Cytotoxicity against human NCI-H522 cells assessed as cell growth at 10 uM; conditions: Homo sapiens, NCI-H522; read-out: Activity; how it was run: as §2
SK-OV-3 = test: Cytotoxicity against human SKOV3 cells assessed as cell growth at 10 uM; conditions: Homo sapiens, SK-OV-3; read-out: Activity; how it was run: as §2
SF-268 = test: Cytotoxicity against human SF268 cells assessed as cell growth at 10 uM; conditions: Homo sapiens, SF-268; read-out: Activity; how it was run: as §2
Malme-3M = test: Cytotoxicity against human MALME-3M cells assessed as cell growth at 10 uM; conditions: Homo sapiens, Malme-3M; read-out: Activity; how it was run: as §2
SNB-75 = test: Cytotoxicity against human SNB75 cells assessed as cell growth at 10 uM; conditions: Homo sapiens, SNB-75; read-out: Activity; how it was run: as §2
NCI/ADR-RES = test: Cytotoxicity against human NCI/ADR-RES cells assessed as cell growth at 10 uM; conditions: Homo sapiens, NCI/ADR-RES; read-out: Activity; how it was run: as §2
CAKI-1 = test: Cytotoxicity against human Caki1 cells assessed as cell growth at 10 uM; conditions: Homo sapiens, CAKI-1; read-out: Activity; how it was run: as §1
K562 = test: Cytotoxicity against human K562 cells assessed as cell growth at 10 uM; conditions: Homo sapiens, K562; read-out: Activity; how it was run: as §2
HCT-15 = test: Cytotoxicity against human HCT15 cells assessed as cell growth at 10 uM; conditions: Homo sapiens, HCT-15; read-out: Activity; how it was run: as §1
ACHN = test: Cytotoxicity against human ACHN cells assessed as cell growth at 10 uM; conditions: Homo sapiens, ACHN; read-out: Activity; how it was run: as §1
SK-MEL-28 = test: Cytotoxicity against human SK-MEL-28 cells assessed as cell growth at 10 uM; conditions: Homo sapiens, SK-MEL-28; read-out: Activity; how it was run: as §2
HOP-62 = test: Cytotoxicity against human HOP62 cells assessed as cell growth at 10 uM; conditions: Homo sapiens, HOP-62; read-out: Activity; how it was run: as §1
SF-295 = test: Cytotoxicity against human SF295 cells assessed as cell growth at 10 uM; conditions: Homo sapiens, SF-295; read-out: Activity; how it was run: as §2
OVCAR-3 = test: Cytotoxicity against human OVCAR-3 cells assessed as cell growth at 10 uM; conditions: Homo sapiens, OVCAR-3; read-out: Activity; how it was run: as §2
UO-31 = test: Cytotoxicity against human UO31 cells assessed as cell growth at 10 uM; conditions: Homo sapiens, UO-31; read-out: Activity; how it was run: as §2
SK-MEL-2 = test: Cytotoxicity against human SK-MEL-2 cells assessed as cell growth at 10 uM; conditions: Homo sapiens, SK-MEL-2; read-out: Activity; how it was run: as §2
SW-620 = test: Cytotoxicity against human SW620 cells assessed as cell growth at 10 uM; conditions: Homo sapiens, SW-620; read-out: Activity; how it was run: as §2
MDA-MB-468 = test: Cytotoxicity against human MDA-MB-468 cells assessed as cell growth at 10 uM; conditions: Homo sapiens, MDA-MB-468; read-out: Activity; how it was run: as §2
DU-145 = test: Cytotoxicity against human DU145 cells assessed as cell growth at 10 uM; conditions: Homo sapiens, DU-145; read-out: Activity; how it was run: as §1
SK-MEL-5 = test: Cytotoxicity against human SK-MEL-5 cells assessed as cell growth at 10 uM; conditions: Homo sapiens, SK-MEL-5; read-out: Activity; how it was run: as §2
OVCAR-8 = test: Cytotoxicity against human OVCAR8 cells assessed as cell growth at 10 uM; conditions: Homo sapiens, OVCAR-8; read-out: Activity; how it was run: as §2
EKVX = test: Cytotoxicity against human EKVX cells assessed as cell growth at 10 uM; conditions: Homo sapiens, EKVX; read-out: Activity; how it was run: as §1
TK-10 = test: Cytotoxicity against human TK10 cells assessed as cell growth at 10 uM; conditions: Homo sapiens, TK-10; read-out: Activity; how it was run: as §2
T47D = test: Cytotoxicity against human T47D cells assessed as cell growth at 10 uM; conditions: Homo sapiens, T47D; read-out: Activity; how it was run: as §2
HCT-116 = test: Cytotoxicity against human HCT116 cells assessed as cell growth at 10 uM; conditions: Homo sapiens, HCT-116; read-out: Activity; how it was run: as §1
KM12 = test: Cytotoxicity against human KM12 cells assessed as cell growth at 10 uM; conditions: Homo sapiens, KM12; read-out: Activity; how it was run: as §2
OVCAR-4 = test: Cytotoxicity against human OVCAR4 cells assessed as cell growth at 10 uM; conditions: Homo sapiens, OVCAR-4; read-out: Activity; how it was run: as §2
M14 = test: Cytotoxicity against human M14 cells assessed as cell growth at 10 uM; conditions: Homo sapiens, M14; read-out: Activity; how it was run: as §2

SMILES	growth at 10 µM (HL-60(TB)) [%]	growth at 10 µM (HCC 2998) [%]	growth at 10 µM (MOLT-4) [%]	growth at 10 µM (IGROV-1) [%]	growth at 10 µM (U-251) [%]	growth at 10 µM (SF-539) [%]	growth at 10 µM (NCI-H322M) [%]	growth at 10 µM (NCI-H460) [%]	growth at 10 µM (HT-29) [%]	growth at 10 µM (SR) [%]	growth at 10 µM (NCI-H522) [%]	growth at 10 µM (SK-OV-3) [%]	growth at 10 µM (SF-268) [%]	growth at 10 µM (Malme-3M) [%]	growth at 10 µM (SNB-75) [%]	growth at 10 µM (NCI/ADR-RES) [%]	growth at 10 µM (CAKI-1) [%]	growth at 10 µM (K562) [%]	growth at 10 µM (HCT-15) [%]	growth at 10 µM (ACHN) [%]	also measured
FC(F)(F)c1cc(Nc2nccc(-c3cccnc3)n2)cc(C(F)(F)F)c1	101	118	95	101	98.7	97.1	97.5	103	92.1	87.8	86.5	106	99.5	103	95.3	94.7	91.5	89.6	92.7	102	growth at 10 µM (SK-MEL-28): 115%; growth at 10 µM (HOP-62): 104%; growth at 10 µM (SF-295): 103%; growth at 10 µM (OVCAR-3): 119%; growth at 10 µM (UO-31): 101%; growth at 10 µM (SK-MEL-2): 98.2%; growth at 10 µM (SW-620): 109%; growth at 10 µM (MDA-MB-468): 98.4%; growth at 10 µM (DU-145): 106%; growth at 10 µM (SK-MEL-5): 101%; growth at 10 µM (OVCAR-8): 102%; growth at 10 µM (EKVX): 102%; growth at 10 µM (TK-10): 106%; growth at 10 µM (T47D): 83.9%; growth at 10 µM (HCT-116): 91.1%; growth at 10 µM (KM12): 103%; growth at 10 µM (OVCAR-4): 121%; growth at 10 µM (M14): 116%
Cc1ccc(Nc2nc(C)cc(-c3cccnc3)n2)c(C)c1	98.5	101	91.4	90.4	92.2	89.7	100	95.7	96.8	94.4	90.6	104	96.4	107	85.3	85	88.8	85.8	99.7	108	growth at 10 µM (SK-MEL-28): 108%; growth at 10 µM (HOP-62): 111%; growth at 10 µM (SF-295): 98.3%; growth at 10 µM (OVCAR-3): 105%; growth at 10 µM (UO-31): 86.9%; growth at 10 µM (SK-MEL-2): 107%; growth at 10 µM (SW-620): 97.5%; growth at 10 µM (MDA-MB-468): 72.8%; growth at 10 µM (DU-145): 99.5%; growth at 10 µM (SK-MEL-5): 89.8%; growth at 10 µM (OVCAR-8): 94.2%; growth at 10 µM (EKVX): 96.1%; growth at 10 µM (TK-10): 118%; growth at 10 µM (T47D): 87.1%; growth at 10 µM (HCT-116): 95.2%; growth at 10 µM (KM12): 98.7%; growth at 10 µM (OVCAR-4): 102%; growth at 10 µM (M14): 114%
